{
  "source": "ChEMBL document CHEMBL5346974",
  "about": "“Discovery of 5-Phenylpyrazolopyrimidinone Analogs as Potent Antitrypanosomal Agents with In Vivo Efficacy” (J Med Chem, 2023)",
  "format_in_all_cases": "functional, organism-based",
  "key": {"[1]": {"test_system": "Trypanosoma brucei brucei", "experiment": "In vivo antitrypanosomal activity against Trypanosoma brucei brucei infected stage-I mouse model of HAT assessed as clearance of peripheral blood parasites at 50 mg/kg, po twice daily for 5 consecutive days", "conditions": "time 5.0 day", "in_short": "(§1)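 Mice in groups of three were infected IP with 10^4 T. b. brucei Squib 427 […]. Parasitemia was checked by tail-vein blood microscopy up to 63 dpi, plus SL RNA qPCR on survivors.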"}, "[2]": {"test_system": "Trypanosoma brucei brucei", "experiment": "In vivo antitrypanosomal activity against Trypanosoma brucei brucei infected stage-I mouse model of HAT assessed as clearance of peripheral blood parasites at 50 mg/kg, po twice daily for 5 consecutive days measured for 60 days of post infection", "conditions": "time 60.0 day", "in_short": "as §1"}, "[3]": {"test_system": "Trypanosoma brucei brucei", "experiment": "In vivo antitrypanosomal activity against Trypanosoma brucei brucei infected stage-I po dosed mouse model of HAT assessed as clearance of parasitemia treated twice daily for 5 consecutive days", "conditions": "dose 6.25-50 mg/kg, time 5.0 day", "in_short": "as §1"}},
  "note": "The source made the active and inactive calls. The calls are words filed in the database; no cut-off is given here.",
  "data": [
    {"smiles": "Cc1ccc(C(=O)Nc2ccc(S(=O)(=O)O)c3cc(S(=O)(=O)O)cc(S(=O)(=O)O)c23)cc1NC(=O)c1cccc(NC(=O)Nc2cccc(C(=O)Nc3cc(C(=O)Nc4ccc(S(=O)(=O)O)c5cc(S(=O)(=O)O)cc(S(=O)(=O)O)c45)ccc3C)c2)c1", "values": [
      {"measurement": "Activity", "setting": "[1]", "value": "Active"}
    ]},
    {"smiles": "CC(C)c1n[nH]c2c(=O)[nH]c(-c3ccc(F)cc3)nc12", "values": [
      {"measurement": "Activity", "setting": "[2]", "value": "Active"},
      {"measurement": "Activity", "setting": "[3]", "value": "Dose-Dependent Effect"}
    ]}
  ]
}
